Reference: ChEMBL document CHEMBL3425429
Activity calls are given as the source filed them. The calls are words filed in the database; no cut-off is given here.

Assays:
[1] = Terminal half life in Sprague-Dawley rat at 10 mg/kg, po by LC/MS analysis; format: ADME, organism-based; design: dose 10 mg/kg, route oral; details: in vivo, read-out: beta t1/2 (converted)
In short: (§1)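 Male Sprague-Dawley rats fitted with jugular vein catheters and fasted overnight, then given a single 10 mg/kg oral gavage dose; n=5. Serial blood samples were spun at once to plasma and analysed by LC-MS/MS. Noncompartmental parameters were fitted.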

MDA-MB-231 [2] = assay: Induction of apoptosis in human MDA-MB-231 cells assessed as viable cells at 0.1 uM after 48 hrs by annexin V-FITC/propidium iodide staining-based flow cytometric analysis (reference value: 94.4%); format: functional; details: MDA-MB-231, 48 h, read-out: Activity
MDA-MB-231 [3] = assay: Induction of apoptosis in human MDA-MB-231 cells assessed as early apoptotic cells at 0.03 uM after 24 hrs by annexin V-FITC/propidium iodide staining-based flow cytometric analysis (reference value: 1.58%); format: functional
MDA-MB-231 [4] = assay: Antitumor activity against human MDA-MB-231 cells xenografted in SCID mouse assessed as tumor growth inhibition at 7.5 to 15 mg/kg/day, po qd administered for 18 days measured every 3 days during compound dosing; format: functional, organism-based
In short: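 SCID mice (5–6 weeks) were injected subcutaneously with 100 μL of exponential-phase MDA-MB-231 cells (5 × 10^7 per mL). They were randomized at 150–200 mm3 tumor volume (6 per group) and dosed orally once daily for 18 days in sterile water with 25% PEG400 plus 5% DMSO, with a vehicle group. Tumor volume (ab2/2) was measured every 3 days.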

MDA-MB-231 [5] = assay: Induction of apoptosis in human MDA-MB-231 cells assessed as early apoptotic cells at 0.1 uM after 48 hrs by annexin V-FITC/propidium iodide staining-based flow cytometric analysis (reference value: […]); format: functional
BT-474 = assay: Cytotoxicity against human BT474 cells assessed as cell viability after 72 hrs by MTT assay; format: functional, cell-based; details: BT-474, 72 h
MDA-MB-231 [6] = assay: Induction of apoptosis in human MDA-MB-231 cells assessed as late apoptotic cells at 0.03 uM after 48 hrs by annexin V-FITC/propidium iodide staining-based flow cytometric analysis (reference value: 4.25%); format: functional
MDA-MB-231 [7] = assay: Induction of apoptosis in human MDA-MB-231 cells assessed as early apoptotic cells at 0.3 uM after 48 hrs by annexin V-FITC/propidium iodide staining-based flow cytometric analysis (reference value: […]); format: functional
MDA-MB-231 [8] = assay: Antitumor activity against human MDA-MB-231 cells xenografted in SCID mouse assessed as reduction in number of proliferating cells in tumor at 30 mg/kg/day, po administered for 18 days measured post last dose by Ki67 staining-based assay; format: functional, organism-based
In short: (§2)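 SCID mice carrying subcutaneous MDA-MB-231 xenografts received oral dosing once daily for 18 days (vehicle 25% PEG400 plus 5% DMSO in sterile water); at the end, tumors formalin-fixed and paraffin-embedded, 4–8 μm sections immunostained (Ki67, phospho-proteins) or TUNEL/AP-Red labelled, and compared with control.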

MDA-MB-231 [9] = assay: Antitumor activity against human MDA-MB-231 cells xenografted in SCID mouse assessed as increase in number of apoptotic cells in tumor at 30 mg/kg/day, po administered for 18 days measured post last dose by TUNEL assay; format: functional, organism-based; in short: as §2
MDA-MB-231 [10] = assay: Inhibition of ERK phosphorylation in human MDA-MB-231 cells at 0.001 to 1 uM after 20 hrs by Western blot analysis; format: cell-based
In short: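 MDA-MB-231 cells exposed to a concentration series for 20 h at 37 °C, then washed in ice-cold saline and lysed in RIPA buffer with protease cocktail. Lysates were cleared at 12 000 rpm for 10 min at 4 °C and protein measured by Bradford. Equal protein was run on SDS-PAGE, transferred to PVDF and immunoblotted for phospho-proteins.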

[11] = Clearance in Sprague-Dawley rat at 10 mg/kg, po by LC/MS analysis; format: ADME, organism-based; design: dose 10 mg/kg, route oral; details: in vivo
In short: (§3)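 Single oral gavage dose in male Sprague-Dawley rats fasted overnight; serial blood drawn via surgically placed jugular vein catheters at set times, plasma separated at once and measured by HPLC-MS/MS; noncompartmental parameters fitted; n=5.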

Mus musculus = assay: In vivo inhibition of ERK phosphorylation in tumor of SCID mouse xenografted with human MDA-MB-231 cells at 30 mg/kg/day, po administered for 18 days measured post last dose by immunohistochemical analysis relative to vehicle-treated control; format: functional, organism-based; in short: as §2
[12] = Cmax in Sprague-Dawley rat at 10 mg/kg, po by LC/MS analysis; format: ADME, organism-based; design: dose 10 mg/kg, route oral; details: in vivo; in short: as §3
MDA-MB-435 = assay: Cytotoxicity against human MDA-MB-435 cells assessed as cell viability after 72 hrs by MTT assay; format: functional, cell-based; details: MDA-MB-435, 72 h
[13] = molecular target: Tyrosine-protein kinase Yes (Homo sapiens, UniProt P07947); assay: Inhibition of human Yes
In short: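 Recombinant human kinase assayed in Eurofins KinaseProfiler panel; IC50 reported as mean of two independent experiments.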

MDA-MB-231 [14] = assay: Induction of apoptosis in human MDA-MB-231 cells assessed as late apoptotic cells at 0.3 uM after 48 hrs by annexin V-FITC/propidium iodide staining-based flow cytometric analysis (reference value: 4.25%); format: functional
[15] = Cytotoxicity against human MDA-MB-436 cells assessed as cell viability after 72 hrs by MTT assay; format: functional, cell-based; details: MDA-MB-436, 72 h
MDA-MB-231 [16] = assay: Antiinvasive activity against human MDA-MB-231 cells at 0.1 uM after 24 hrs by transwell assay; format: functional, cell-based
MDA-MB-231 [17] = assay: Antitumor activity against human MDA-MB-231 cells xenografted in mouse assessed as tumor growth inhibition at 40 mg/kg/day, po; format: functional, organism-based
In short: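 Oral daily dosing at 40 mg kg−1 d−1 began once MDA-MB-231 xenografts reached about 200 mm3; three mice per group; tumor volume tracked.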

[18] = molecular target: Serine/threonine-protein kinase pim-1 (Homo sapiens, UniProt P11309); assay: Inhibition of human Pim1
In short: (§4)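 Recombinant human protein kinases screened through the Eurofins KinaseProfiler service. IC50 values are means of two independent experiments.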

[19] = molecular target: Cyclin-dependent kinase 2 (Homo sapiens, UniProt P24941); assay: Inhibition of human CDK2; in short: as §4
Rattus norvegicus [20] = assay: Apparent volume of distribution at steady state in Sprague-Dawley rat at 10 mg/kg, po by LC/MS analysis; format: ADME, organism-based; design: dose 10 mg/kg, route oral; details: in vivo; in short: as §3
[21] = molecular target: NUAK family SNF1-like kinase 1 (Homo sapiens, UniProt O60285); assay: Inhibition of human Ark5; in short: as §4
MDA-MB-231 [22] = assay: Induction of apoptosis in human MDA-MB-231 cells assessed as late apoptotic cells at 0.1 uM after 48 hrs by annexin V-FITC/propidium iodide staining-based flow cytometric analysis (reference value: 4.25%); format: functional
MDA-MB-231 [23] = assay: Induction of apoptosis in human MDA-MB-231 cells assessed as late apoptotic cells at 0.3 uM after 24 hrs by annexin V-FITC/propidium iodide staining-based flow cytometric analysis (reference value: 2.67%); format: functional
[24] = molecular target: Dual specificity mitogen-activated protein kinase kinase 1 (Homo sapiens, UniProt Q02750); assay: Inhibition of human MEK1; in short: as §4
[25] = molecular target: Mitogen-activated protein kinase 8 (Homo sapiens, UniProt P45983); assay: Inhibition of human JNK1alpha1; in short: as §4
[26] = Tmax in Sprague-Dawley rat at 10 mg/kg, po by LC/MS analysis; format: ADME, organism-based; design: dose 10 mg/kg, route oral; details: in vivo; in short: as §1
Rattus norvegicus [27] = assay: AUC (0 to infinity) in Sprague-Dawley rat at 10 mg/kg, po by LC/MS analysis; format: ADME, organism-based, Plasma; design: time infinity, dose 10 mg/kg, route oral; details: in vivo; in short: as §3

Chain of Dual specificity mitogen-activated protein kinase kinase 1 (Q02750 whole entry): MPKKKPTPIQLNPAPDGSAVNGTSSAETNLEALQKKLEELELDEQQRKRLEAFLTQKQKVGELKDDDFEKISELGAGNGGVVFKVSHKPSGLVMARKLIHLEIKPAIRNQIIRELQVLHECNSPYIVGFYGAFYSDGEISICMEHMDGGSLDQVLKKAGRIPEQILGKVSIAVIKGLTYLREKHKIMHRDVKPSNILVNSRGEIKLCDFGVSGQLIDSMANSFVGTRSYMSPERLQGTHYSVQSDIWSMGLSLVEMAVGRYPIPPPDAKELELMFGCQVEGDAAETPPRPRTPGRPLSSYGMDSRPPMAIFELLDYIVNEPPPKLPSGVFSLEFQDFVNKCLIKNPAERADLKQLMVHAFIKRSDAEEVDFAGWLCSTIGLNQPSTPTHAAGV
Chain of Serine/threonine-protein kinase pim-1 (P11309 whole entry): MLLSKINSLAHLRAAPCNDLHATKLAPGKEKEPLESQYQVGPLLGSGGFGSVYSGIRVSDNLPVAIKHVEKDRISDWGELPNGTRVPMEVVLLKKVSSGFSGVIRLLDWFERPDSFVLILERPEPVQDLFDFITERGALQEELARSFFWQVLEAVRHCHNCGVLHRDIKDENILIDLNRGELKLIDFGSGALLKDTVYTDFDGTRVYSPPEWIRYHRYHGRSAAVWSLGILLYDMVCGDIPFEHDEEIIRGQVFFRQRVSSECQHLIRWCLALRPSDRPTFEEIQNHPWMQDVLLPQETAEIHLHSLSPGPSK
Chain of Mitogen-activated protein kinase 8 (P45983 whole entry, looked up): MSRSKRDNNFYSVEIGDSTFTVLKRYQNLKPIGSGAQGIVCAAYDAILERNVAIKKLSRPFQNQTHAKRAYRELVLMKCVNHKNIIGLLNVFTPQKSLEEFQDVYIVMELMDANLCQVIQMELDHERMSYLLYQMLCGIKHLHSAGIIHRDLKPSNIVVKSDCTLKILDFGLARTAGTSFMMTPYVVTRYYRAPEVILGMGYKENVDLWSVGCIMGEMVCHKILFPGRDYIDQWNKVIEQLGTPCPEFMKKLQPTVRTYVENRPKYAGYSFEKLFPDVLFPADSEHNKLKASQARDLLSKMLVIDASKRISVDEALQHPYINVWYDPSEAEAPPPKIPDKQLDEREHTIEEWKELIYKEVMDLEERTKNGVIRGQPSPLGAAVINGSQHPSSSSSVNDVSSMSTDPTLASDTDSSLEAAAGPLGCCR
Chain of NUAK family SNF1-like kinase 1 (O60285 whole entry): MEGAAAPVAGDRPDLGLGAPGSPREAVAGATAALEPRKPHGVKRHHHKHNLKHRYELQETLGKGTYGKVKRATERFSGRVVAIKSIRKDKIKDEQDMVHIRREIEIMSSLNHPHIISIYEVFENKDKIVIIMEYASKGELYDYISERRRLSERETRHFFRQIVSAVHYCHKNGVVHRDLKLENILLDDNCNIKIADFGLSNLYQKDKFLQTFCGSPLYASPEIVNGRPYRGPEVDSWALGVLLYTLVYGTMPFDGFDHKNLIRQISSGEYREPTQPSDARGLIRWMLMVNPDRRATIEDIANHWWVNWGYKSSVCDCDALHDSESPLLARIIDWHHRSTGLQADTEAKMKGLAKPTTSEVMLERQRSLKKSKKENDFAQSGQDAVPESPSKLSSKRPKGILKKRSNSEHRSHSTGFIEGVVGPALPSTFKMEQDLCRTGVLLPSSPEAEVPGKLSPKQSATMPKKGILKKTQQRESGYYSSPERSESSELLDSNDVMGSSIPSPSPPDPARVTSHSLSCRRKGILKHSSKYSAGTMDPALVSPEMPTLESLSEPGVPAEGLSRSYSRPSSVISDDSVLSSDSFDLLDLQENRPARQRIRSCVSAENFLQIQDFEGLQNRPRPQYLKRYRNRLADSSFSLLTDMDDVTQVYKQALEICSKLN
Chain of Tyrosine-protein kinase Yes (P07947 whole entry): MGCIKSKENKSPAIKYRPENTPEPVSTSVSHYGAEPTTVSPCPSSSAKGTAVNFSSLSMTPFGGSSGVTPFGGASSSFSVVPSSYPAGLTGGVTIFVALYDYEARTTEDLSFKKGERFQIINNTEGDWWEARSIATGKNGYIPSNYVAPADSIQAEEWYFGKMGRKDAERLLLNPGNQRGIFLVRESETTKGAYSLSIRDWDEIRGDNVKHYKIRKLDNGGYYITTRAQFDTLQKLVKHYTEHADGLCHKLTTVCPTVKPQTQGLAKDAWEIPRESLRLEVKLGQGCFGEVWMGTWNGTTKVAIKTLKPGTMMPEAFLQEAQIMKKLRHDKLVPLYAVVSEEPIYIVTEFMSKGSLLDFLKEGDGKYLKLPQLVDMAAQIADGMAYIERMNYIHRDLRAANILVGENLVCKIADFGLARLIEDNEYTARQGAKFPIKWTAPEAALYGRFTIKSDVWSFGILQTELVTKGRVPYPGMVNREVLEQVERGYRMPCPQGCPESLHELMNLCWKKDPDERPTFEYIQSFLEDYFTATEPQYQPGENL

**Q.** Which results are given for CCn1nc(C#Cc2cc(C(=O)Nc3ccc(CN4CCN(C)CC4)c(C(F)(F)F)c3)ccc2C)c2c(N)ncnc21?
**A.** half-life [1]: 12.8 h; viability at 0.1 µM (MDA-MB-231 [2]): 69.2%; Activity (MDA-MB-231 [3]): 2.29%; TGI (MDA-MB-231 [4]): Active; Activity (MDA-MB-231 [5]): 13.9%; IC50 (BT-474): > 10 µM; Activity (MDA-MB-231 [6]): 4.85%; Activity (MDA-MB-231 [7]): 24.1%; Activity (MDA-MB-231 [8]): Active; Activity (MDA-MB-231 [9]): Active; inhibition (MDA-MB-231 [10]): Active; CL/F [11]: 35 mL/min/kg; inhibition (Mus musculus): Active; Cmax [12]: 215 ng/mL; IC50 (MDA-MB-435): 0.005 µM; IC50 [13]: 0.0008 µM; Activity (MDA-MB-231 [14]): 10.3%; IC50 [15]: 0.316 µM; Activity (MDA-MB-231 [16]): Active; TGI (MDA-MB-231 [17]): Active; IC50 [18]: > 10 µM; IC50 [19]: > 10 µM; Vdss(app) (Rattus norvegicus [20]): 38.57 L/kg; IC50 [21]: > 10 µM; Activity (MDA-MB-231 [22]): 15.9%; Activity (MDA-MB-231 [23]): 15.5%; IC50 [24]: > 10 µM; IC50 [25]: > 10 µM; Tmax [26]: 12 h; AUC (Rattus norvegicus [27]): 4772.5 µg/L/h
